ChEMBL document CHEMBL1125747, “Design, synthesis, and physicochemical properties of a novel, conformationally restricted 2,3-dihydro-1,3,4-thiadiazole-containing angiotensin converting enzyme inhibitor which is preferentially eliminated by the biliary route in rats” (J Med Chem, 1991)

Assays:
[1] = target: T1, Angiotensin-converting enzyme (Rattus norvegicus) (UniProt P47820); experiment: Relative inhibitory activity against angiotensin I converting enzyme
T1 sequence (whole entry): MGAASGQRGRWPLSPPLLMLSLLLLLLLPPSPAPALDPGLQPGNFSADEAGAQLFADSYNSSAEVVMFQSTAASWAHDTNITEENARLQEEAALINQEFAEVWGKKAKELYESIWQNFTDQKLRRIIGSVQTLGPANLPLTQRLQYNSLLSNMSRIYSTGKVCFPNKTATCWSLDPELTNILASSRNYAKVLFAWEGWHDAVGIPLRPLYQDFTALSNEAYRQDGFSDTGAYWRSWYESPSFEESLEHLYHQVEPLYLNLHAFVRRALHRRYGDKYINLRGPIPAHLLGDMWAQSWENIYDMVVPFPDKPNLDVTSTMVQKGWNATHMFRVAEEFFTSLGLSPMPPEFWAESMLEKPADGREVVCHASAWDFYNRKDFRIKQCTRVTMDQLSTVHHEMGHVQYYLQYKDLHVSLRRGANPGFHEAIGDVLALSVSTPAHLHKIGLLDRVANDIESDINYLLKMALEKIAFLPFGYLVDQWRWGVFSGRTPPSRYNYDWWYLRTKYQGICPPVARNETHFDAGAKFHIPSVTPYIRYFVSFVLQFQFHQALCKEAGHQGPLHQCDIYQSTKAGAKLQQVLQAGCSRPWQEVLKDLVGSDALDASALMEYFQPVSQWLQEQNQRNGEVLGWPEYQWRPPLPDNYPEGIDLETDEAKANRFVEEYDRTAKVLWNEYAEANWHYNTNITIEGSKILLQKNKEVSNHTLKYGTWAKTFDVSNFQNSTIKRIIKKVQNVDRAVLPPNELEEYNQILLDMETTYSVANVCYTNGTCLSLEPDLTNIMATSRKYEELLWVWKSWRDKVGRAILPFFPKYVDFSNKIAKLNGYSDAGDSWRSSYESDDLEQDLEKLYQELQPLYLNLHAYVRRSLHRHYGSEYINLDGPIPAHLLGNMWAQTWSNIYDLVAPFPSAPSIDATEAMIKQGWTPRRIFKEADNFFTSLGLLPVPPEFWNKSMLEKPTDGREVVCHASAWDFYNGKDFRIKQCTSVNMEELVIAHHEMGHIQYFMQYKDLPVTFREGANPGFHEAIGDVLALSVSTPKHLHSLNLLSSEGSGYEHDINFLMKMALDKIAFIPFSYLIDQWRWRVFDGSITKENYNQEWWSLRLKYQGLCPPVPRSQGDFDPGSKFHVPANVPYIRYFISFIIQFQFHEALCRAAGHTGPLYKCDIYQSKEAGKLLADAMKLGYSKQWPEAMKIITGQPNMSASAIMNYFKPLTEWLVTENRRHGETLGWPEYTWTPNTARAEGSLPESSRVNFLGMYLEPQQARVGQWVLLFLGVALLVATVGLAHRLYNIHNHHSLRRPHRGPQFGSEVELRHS

[2] = Compound was tested for its maximum lipophilicity.; type: physicochemical; settings: octanol/water
Outline: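 Shake-flask distribution coefficients in octanol–aqueous buffer across pH, run in triplicate and reported as the mean. Aqueous phases were HCl below pH 2, McIlvaine citrate-phosphate at pH 2.2–4.8, and Sorensen phosphate above pH 5, all at ionic strength 0.02. Phases were assayed before and after partitioning by UV or reversed-phase HPLC. Maximum lipophilicity was taken from the distribution–pH profile.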

[3] = The acid dissociation constant, pKa was determined.'a' represents value of C-terminus carboxylic acid.; type: physicochemical
Outline: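 Ionization constants came from potentiometric titration at 25 °C on a thermostated automatic titrator, with pKa calculated from the pH–volume data. For one ester, constants were instead determined by the partition method in Miglyol 812–aqueous buffer systems.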

[4] = target: T2, Angiotensin-converting enzyme (Rattus norvegicus, UniProt P47820); experiment: Compound was tested for inhibitory activity against angiotensin I converting enzyme
T2 sequence (P47820 whole entry): T1 sequence (whole entry)

[5] = The acid dissociation constant, pKa was determined. a'' represents value of C-terminus carboxylic acid.; type: physicochemical
Outline: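 Ionization constants measured by potentiometric titration at 25 °C on a thermostated automatic titrator, with pKa calculated from pH-volume data. For one ester prodrug, constants were instead obtained by the partition method in Miglyol 812-aqueous buffer systems.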

[6] = The acid dissociation constant, pKa was determined. 'a' represents value of C-terminus carboxylic acid.; type: physicochemical
Outline: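 Potentiometric titration at 25 °C on a thermostated automatic titrator. pKa values were calculated from pH–volume data. For one ester compound, ionization constants were instead obtained by the partition method in Miglyol 812–aqueous buffer systems.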

[7] = Ratio of biliary and urinary excretion of angiotensin converting enzyme inhibitors in male rat after intravenous dosing.; type: functional, Urine

| Relative activity [1] | Log Dmax [2] | SMILES | also measured |
| --- | --- | --- | --- |
| 1.6 |  | O=C(O)C1SC(c2ccc(C(F)(F)F)cc2)=NN1C(=O)CCS (stereo not given) |  |
| 1.3 |  | O=C(O)C1SC(c2ccccc2)=NN1C(=O)CCS (stereo not given) |  |
| 1.3 |  | COc1ccc(C2=NN(C(=O)CCS)C(C(=O)O)S2)cc1 (stereo not given) |  |
| 1 |  | O=C(O)C1SC(c2ccco2)=NN1C(=O)CCS (stereo not given) |  |
| 6.3 |  | O=C(O)C1SC(C2CCCCC2)=NN1C(=O)CCS (stereo not given) |  |
| 5.6 |  | CC(C)(C)C1=NN(C(=O)CCS)C(C(=O)O)S1 (stereo not given) |  |
| 2.5 |  | CC1=NN(C(=O)CCS)C(C(=O)O)S1 (stereo not given) |  |
| 1.3 |  | O=C(O)C1SC(C23CC4CC(CC(C4)C2)C3)=NN1C(=O)CCS (stereo not given) |  |

Second part, the molecule before the results:

| SMILES | Relative activity [1] | Log Dmax [2] | also measured |
| --- | --- | --- | --- |
| C[C@H](N[C@@H](CCc1ccccc1)C(=O)O)C(=O)N1CCC[C@H]1C(=O)O [ENALAPRILAT ANHYDROUS] |  | -0.7 | pKa [3]: 8.02 |
| CC(C)(C)C1=NN(C(=O)[C@H](CCCCN)N[C@@H](CCc2ccccc2)C(=O)O)[C@H](C(=O)O)S1 |  |  | IC50 [4]: 700 pM |
| CCC[C@H](N[C@@H](C)C(=O)N1N=C(C(C)(C)C)S[C@H]1C(=O)O)C(=O)O |  |  | IC50 [4]: 600 pM |
| C[C@H](N[C@@H](CCc1ccccc1)C(=O)O)C(=O)N1N=C(c2ccccc2)S[C@H]1C(=O)O |  |  | IC50 [4]: 1500 pM |
| NCCCC[C@H](N[C@@H](CCc1ccccc1)C(=O)O)C(=O)N1CCC[C@H]1C(=O)O [LISINOPRIL ANHYDROUS] |  | -2.86 | pKa [5]: 11.1 |
| CCOC(=O)[C@H](CCc1ccccc1)N[C@@H](C)C(=O)N1CCC[C@H]1C(=O)O |  | -0.06 | pKa [6]: 5.49 |
| C[C@H](N[C@@H](CCc1ccccc1)C(=O)O)C(=O)N1N=C(C(C)(C)C)S[C@H]1C(=O)O [UTIBAPRILAT] |  | 1.19 | pKa [3]: 8; IC50 [4]: 510 pM; Ratio [7]: 14.6 |
| CCOC(=O)[C@H](CCc1ccccc1)N[C@@H](C)C(=O)N1N=C(C(C)(C)C)S[C@H]1C(=O)O [UTIBAPRIL] |  | 1.61 | pKa [3]: 5.4 |
| CCOC(=O)[C@H](CCc1ccccc1)N[C@@H](C)C(=O)N1CC2(C[C@H]1C(=O)O)SCCS2 |  | 0.87 | pKa [3]: 5.5 |
